In article PMC3113683 (Biochemistry, 2009):
No end group written: not given here. *: point of attachment. Biotin = O=C1N[C@H]2[C@H](CS[C@H]2CCCCC(=O)*)N1

T1: LYP300 (Homo sapiens, UniProt Q9Y2R2)
T1 sequence (Q9Y2R2 1-300): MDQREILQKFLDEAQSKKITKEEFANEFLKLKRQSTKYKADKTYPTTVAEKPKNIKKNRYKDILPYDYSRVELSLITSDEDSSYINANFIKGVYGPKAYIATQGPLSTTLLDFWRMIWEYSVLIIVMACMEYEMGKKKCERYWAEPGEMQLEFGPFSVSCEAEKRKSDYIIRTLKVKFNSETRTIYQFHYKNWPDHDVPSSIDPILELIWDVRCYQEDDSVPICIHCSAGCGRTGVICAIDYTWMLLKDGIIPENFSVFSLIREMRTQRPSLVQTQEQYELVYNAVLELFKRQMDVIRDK


Tests used:
[1] = molecular target: T1, LYP300; assay: Phosphatase assay, trans effect of peptides on LYP300; format: biochemical; settings: Figure 5A,C; 5 nM LYP300; DiFMUP; Bis-Tris pH 6.0
[2] = system: LYP; format: biochemical, human; settings: Figure 2C; Vmax, 1 nM enzyme, 0.4 mM DiFMUP, triplicate
Method in brief: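 FLAG-tagged full-length LYP and C-terminal truncations (aa 1−300, 1−423, 1−517, 1−600) were expressed in baculovirus-infected Sf9 cells. They were purified on M2-FLAG beads, eluted with FLAG peptide plus DTT into 50 mM Tris-HCl pH 8.0, 0.5 mM EDTA, 1 mM DTT (>80% pure). Activity was measured under Vmax conditions in 50−100 mM Bis-Tris pH 6.0, 1−5 mM DTT. DiFMUP hydrolysis was followed continuously by fluorescence (ex 360, em 460 nm), with background subtracted using no-enzyme triplicates.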

[3] = system: LYP; format: biochemical, human; settings: Figure 2D; Vmax, 1 nM enzyme, 0.16 mM peptide, triplicate
[4] = system: T cell receptor (TCR) signaling; settings: T cells; ref [4]-[8]; cited from earlier work
[5] = Gel filtration chromatography; format: physicochemical; settings: Superdex 75 10/300 GL; TNE and phosphatase buffers
[6] = system: LYP; assay: Phosphatase kinetics of LYP300 and LYP320 from E. coli on DiFMUP; format: biochemical, human; settings: purified from bacterial lysates
Method in brief: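 LYP300 and LYP320 (aa 1−300, 1−320) expressed in BL21(DE3) from pET28a. Purified by Ni2+-NTA, His tag cleaved with thrombin, protease removed on benzamidine, dialysed into 50 mM Tris-HCl pH 8.0, 0.5 mM EDTA, 1 mM DTT. 5 nM enzyme was assayed in Bis-Tris pH 6.0/DTT over a DiFMUP concentration range. Fluorescence (ex 360, em 460 nm) was read continuously at initial rate. Triplicates were corrected against no-enzyme blanks and fitted to Michaelis–Menten.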

[7] = system: LYP; assay: Phosphatase kinetics of LYP300 and LYP320 from E. coli on pTyr peptide; format: biochemical, human; settings: purified from bacterial lysates

| Molecule | Phosphatase activity on DiFMUP [2] | Phosphatase activity on pTyr peptide [3] | further results |
| --- | --- | --- | --- |
| biotin-ATAPRIDDEIPPPLPVRTPESFIVVEEAGEFSPNVPKSLS (Biotin-ATAPRIDDEIPPPLPVRTPESFIVVEEAGEFSPNVPKSLS) [peptide of amino acids 604−643, reference compound] | – | – | Inhibition of LYP300 phosphatase activity by peptide [1]: did not lead to any significant inhibition of the phosphatase activity |
| HSGTESQAKHCIPEKNHTLQ [peptide of amino acids 301−320] | – | – | Inhibition of LYP300 phosphatase activity by peptide [1]: substantial inhibition of the phosphatase activity |
| LYP/S227: inactive mutant of LYP (protein, UniProt Q9Y2R2 1-807, looked up, variant C227S) Tyrosine-protein phosphatase …: MDQREILQKFLDEAQSKKITKEEFANEFLKLKRQSTKYKADKTYPTTVAEKPKNIKKNRYKDILPYDYSRVELSLITSDEDSSYINANFIKGVYGPKAYIATQGPLSTTLLDFWRMIWEYSVLIIVMACMEYEMGKKKCERYWAEPGEMQLEFGPFSVSCEAEKRKSDYIIRTLKVKFNSETRTIYQFHYKNWPDHDVPSSIDPILELIWDVRCYQEDDSVPICIHSSAGCGRTGVICAIDYTWMLLKDGIIPENFSVFSLIREMRTQRPSLVQTQEQYELVYNAVLELFKRQMDVIRDKHSGTESQAKHCIPEKNHTLQADSYSPNLPKSTTKAAKMMNQQRTKMEIKESSSFDFRTSEISAKEELVLHPAKSSTSFDFLELNYSFDKNADTTMKWQTKAFPIVGEPLQKHQSLDLGSLLFEGCSNSKPVNAAGRYFNSKVPITRTKSTPFELIQQRETKEVDSKENFSYLESQPHDSCFVEMQAQKVMHVSSAELNYSLPYDSKHQIRNASNVKHHDSSALGVYSYIPLVENPYFSSWPPSGTSSKMSLDLPEKQDGTVFPSSLLPTSSTSLFSYYNSHDSLSLNSPTNISSLLNQESAVLATAPRIDDEIPPPLPVRTPESFIVVEEAGEFSPNVPKSLSSAVKVKIGTSLEWGGTSEPKKFDDSVILRPSKSVKLRSPKSELHQDRSSPPPPLPERTLESFFLADEDCMQAQSIETYSTSYPDTMENSTSSKQTLKTPGKSFTRSKSLKILRNMKKSICNSCPPNKPAESVQSNNSSSFLNFGFANRFSKPKGPRNPPPTWNI | did not exhibit any activity | did not exhibit any activity | – |
| LYP: lymphoid tyrosine phosphatase LYP, encoded by the PTPN22 gene (protein, UniProt Q9Y2R2 1-807, looked up, HA tag) Tyrosine-protein phosphatase …: MDQREILQKFLDEAQSKKITKEEFANEFLKLKRQSTKYKADKTYPTTVAEKPKNIKKNRYKDILPYDYSRVELSLITSDEDSSYINANFIKGVYGPKAYIATQGPLSTTLLDFWRMIWEYSVLIIVMACMEYEMGKKKCERYWAEPGEMQLEFGPFSVSCEAEKRKSDYIIRTLKVKFNSETRTIYQFHYKNWPDHDVPSSIDPILELIWDVRCYQEDDSVPICIHCSAGCGRTGVICAIDYTWMLLKDGIIPENFSVFSLIREMRTQRPSLVQTQEQYELVYNAVLELFKRQMDVIRDKHSGTESQAKHCIPEKNHTLQADSYSPNLPKSTTKAAKMMNQQRTKMEIKESSSFDFRTSEISAKEELVLHPAKSSTSFDFLELNYSFDKNADTTMKWQTKAFPIVGEPLQKHQSLDLGSLLFEGCSNSKPVNAAGRYFNSKVPITRTKSTPFELIQQRETKEVDSKENFSYLESQPHDSCFVEMQAQKVMHVSSAELNYSLPYDSKHQIRNASNVKHHDSSALGVYSYIPLVENPYFSSWPPSGTSSKMSLDLPEKQDGTVFPSSLLPTSSTSLFSYYNSHDSLSLNSPTNISSLLNQESAVLATAPRIDDEIPPPLPVRTPESFIVVEEAGEFSPNVPKSLSSAVKVKIGTSLEWGGTSEPKKFDDSVILRPSKSVKLRSPKSELHQDRSSPPPPLPERTLESFFLADEDCMQAQSIETYSTSYPDTMENSTSSKQTLKTPGKSFTRSKSLKILRNMKKSICNSCPPNKPAESVQSNNSSSFLNFGFANRFSKPKGPRNPPPTWNI | – | – | Inhibition of T cell receptor signaling [4]: potently inhibit T cell receptor (TCR) signaling |
| LYP300: truncation of LYP immediately C-terminal to the catalytic domain (amino acids 1−300) (protein, left off: HA, N-terminal, kept) MDQREILQKFLDEAQSKKITKEEFANEFLKLKRQSTKYKADKTYPTTVAEKPKNIKKNRYKDILPYDYSRVELSLITSDEDSSYINANFIKGVYGPKAYIATQGPLSTTLLDFWRMIWEYSVLIIVMACMEYEMGKKKCERYWAEPGEMQLEFGPFSVSCEAEKRKSDYIIRTLKVKFNSETRTIYQFHYKNWPDHDVPSSIDPILELIWDVRCYQEDDSVPICIHCSAGCGRTGVICAIDYTWMLLKDGIIPENFSVFSLIREMRTQRPSLVQTQEQYELVYNAVLELFKRQMDVIRDK | greatly increased phosphatase activity | greatly increased phosphatase activity | Oligomeric state by gel filtration [5]: elute as monomers |
| LYP300/S227: inactive mutant of LYP300 (protein, UniProt Q9Y2R2 1-300, looked up, fragment C227S) MDQREILQKFLDEAQSKKITKEEFANEFLKLKRQSTKYKADKTYPTTVAEKPKNIKKNRYKDILPYDYSRVELSLITSDEDSSYINANFIKGVYGPKAYIATQGPLSTTLLDFWRMIWEYSVLIIVMACMEYEMGKKKCERYWAEPGEMQLEFGPFSVSCEAEKRKSDYIIRTLKVKFNSETRTIYQFHYKNWPDHDVPSSIDPILELIWDVRCYQEDDSVPICIHSSAGCGRTGVICAIDYTWMLLKDGIIPENFSVFSLIREMRTQRPSLVQTQEQYELVYNAVLELFKRQMDVIRDK | did not exhibit any activity | did not exhibit any activity | – |
| LYP423: LYP truncation, amino acids 1−423 (protein, UniProt Q9Y2R2 1-423, looked up, fragment) MDQREILQKFLDEAQSKKITKEEFANEFLKLKRQSTKYKADKTYPTTVAEKPKNIKKNRYKDILPYDYSRVELSLITSDEDSSYINANFIKGVYGPKAYIATQGPLSTTLLDFWRMIWEYSVLIIVMACMEYEMGKKKCERYWAEPGEMQLEFGPFSVSCEAEKRKSDYIIRTLKVKFNSETRTIYQFHYKNWPDHDVPSSIDPILELIWDVRCYQEDDSVPICIHCSAGCGRTGVICAIDYTWMLLKDGIIPENFSVFSLIREMRTQRPSLVQTQEQYELVYNAVLELFKRQMDVIRDKHSGTESQAKHCIPEKNHTLQADSYSPNLPKSTTKAAKMMNQQRTKMEIKESSSFDFRTSEISAKEELVLHPAKSSTSFDFLELNYSFDKNADTTMKWQTKAFPIVGEPLQKHQSLDLGSLLFE | slightly increased activity | slightly increased activity | – |
| LYP320: LYP truncation, amino acids 1−320 (protein, left off: His6, end not stated, cleaved) MDQREILQKFLDEAQSKKITKEEFANEFLKLKRQSTKYKADKTYPTTVAEKPKNIKKNRYKDILPYDYSRVELSLITSDEDSSYINANFIKGVYGPKAYIATQGPLSTTLLDFWRMIWEYSVLIIVMACMEYEMGKKKCERYWAEPGEMQLEFGPFSVSCEAEKRKSDYIIRTLKVKFNSETRTIYQFHYKNWPDHDVPSSIDPILELIWDVRCYQEDDSVPICIHCSAGCGRTGVICAIDYTWMLLKDGIIPENFSVFSLIREMRTQRPSLVQTQEQYELVYNAVLELFKRQMDVIRDKHSGTESQAKHCIPEKNHTLQ | – | – | Oligomeric state by gel filtration [5]: elute as monomers; Activity relative to LYP300 on DiFMUP [6]: consistently less active than LYP300; Activity relative to LYP300 on pTyr peptide [7]: consistently less active than LYP300 |
